Laboratory results from ChEMBL document CHEMBL4622987, “Folate Receptor Targeting and Cathepsin B-Sensitive Drug Delivery System for Selective Cancer Cell Death and Imaging” (ACS Med Chem Lett, 2020).

Assays:
SK-HEP1 = assay: Cytotoxicity against FR-positive human SKHEP1 cells assessed as reduction in cell viability measured after 72 hrs by MTT assay; format: functional, cell-based; settings: SK-HEP1, 72 h
Procedure, shortened: (§1)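 Cancer or normal human cells were exposed to a range of concentrations for 72 h. Viability was read by MTT assay. IC50 was derived from the concentration–response curves, and percent viability loss was taken at 20 μM.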

HeLa = assay: Cytotoxicity against FR-positive human HeLa cells assessed as reduction in cell viability measured after 72 hrs by MTT assay; format: functional, cell-based; procedure, shortened: as §1
SiHa = assay: Cytotoxicity against FR-positive human SiHa cells assessed as reduction in cell viability measured after 72 hrs by MTT assay; format: functional, cell-based; procedure, shortened: as §1
16HBE14o- = assay: Cytotoxicity against human 16HBE cells assessed as reduction in cell viability measured after 72 hrs by MTT assay; format: cell-based
A549 [1] = assay: Cytotoxicity against FR-negative human A549 cells assessed as reduction in cell viability measured after 72 hrs by MTT assay; format: functional, cell-based; settings: A549, 72 h
Cathepsin B [2] = target: T1, Cathepsin B (Homo sapiens, UniProt P07858); assay: Prodrug release assessed as cathepsin B (unknown origin)-mediated cleavage of GFLG peptide of parent compound by measuring formation of 7-ethyl-10-hydroxycamptothecin at 37 degreeC in presence of cathepsin B inhibitor CA-074 Me by fluorescence spectroscopy; format: ADME
Cathepsin B [3] = target: T1, Cathepsin B; assay: Prodrug release assessed as cathepsin B (unknown origin)-mediated cleavage of GFLG peptide of parent compound by measuring formation of 7-ethyl-10-hydroxycamptothecin at 37 degreeC by fluorescence spectroscopy; format: ADME
Procedure, shortened: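 The conjugate was incubated with cathepsin B at 37 °C, alongside an enzyme-free control. Release of free SN38 was followed as the rise in fluorescence over time (λex 365 nm, λem 540 nm).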

Cathepsin B [4] = target: T1, Cathepsin B; assay: Prodrug release assessed as cathepsin B (unknown origin)-mediated cleavage of GFLG peptide of parent compound by measuring retention time of 7-ethyl-10-hydroxycamptothecin by RP-HPLC analysis/mass spectrometry; format: ADME
Procedure, shortened: (§2)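 The cathepsin B digest of the conjugate was analysed by analytical RP-HPLC with mass spectrometry. Cleavage products were assigned from their retention times and [M+H]+ or [M+Na]+ ions.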

Cathepsin B [5] = target: T1, Cathepsin B; assay: Prodrug release assessed as cathepsin B (unknown origin)-mediated cleavage of parent compound by measuring retention time of folic acid linked-glycyl-hydroxypehylalanine by RP-HPLC analysis/mass spectrometry; format: ADME; procedure, shortened: as §2
Cathepsin B [6] = target: T1, Cathepsin B; assay: Prodrug release assessed as cathepsin B (unknown origin)-mediated cleavage of parent compound by measuring retention time of cyclic dipeptide matography-mass spectrometry; format: ADME
[7] = Drug uptake in folate receptor negative human A549 cells assessed as accumulation of compound in lysosomes by measuring fluorescence intensity at 5 uM incubated for 24 hrs by Hoechst 33342 staining based confocal microscopy; format: ADME, cell-based; settings: a549, 24 h
Procedure, shortened: (§3)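 Cells were incubated with 5 μM conjugate for 24 h. Nuclei were counterstained with Hoechst 33342 (1 μg/mL). Cellular fluorescence and its localisation were imaged by confocal microscopy.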

[8] = Drug uptake in folate receptor negative human 16HBE cells assessed as accumulation of compound at 5 uM incubated for 24 hrs by Hoechst 33342 staining based confocal microscopy; format: ADME, cell-based; settings: 16hbe14o-; procedure, shortened: as §3
Cathepsin B [9] = target: T1, Cathepsin B; assay: Prodrug release in FR-overexpressing human SKHEP1 cells assessed as cathepsin B-mediated 7-ethyl-10-hydroxycamptothecin accumulation in nucleus at 5 uM preincubated with cathepsin B inhibitor CA-074 Me for 24 hrs followed by compound treatment for 24 hrs by Hoechst 33342 staining based confocal microscopy; format: ADME, cell-based; settings: sk-hep1, 24 h
Procedure, shortened: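 SK-Hep-1 cells were pretreated with 20 μM CA-074 Me (cathepsin B inhibitor) for 24 h, then given 5 μM conjugate for 24 h. Nuclei were stained with Hoechst 33342 (1 μg/mL), and cells were imaged by confocal microscopy.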

Cathepsin B [10] = target: T1, Cathepsin B; assay: Prodrug release in FR-overexpressing human SKHEP1 cells assessed as cathepsin B-mediated 7-ethyl-10-hydroxycamptothecin accumulation in nucleus at 5 uM incubated for 24 hrs by Hoechst 33342 staining based confocal microscopy; format: ADME, cell-based; settings: sk-hep1, 24 h; procedure, shortened: as §3
A549 [11] = assay: Cytotoxicity against FR-negative human A549 cells assessed as reduction in cell viability at 20 uM measured after 72 hrs by MTT assay relative to control; format: functional; settings: A549, 72 h; procedure, shortened: as §1
[12] = Cytotoxicity against human 16HBE cells assessed as reduction in cell viability at 20 uM measured after 72 hrs by MTT assay relative to control; format: cell-based; settings: 16HBE (16HBE14o-) cells, read-out: INH; procedure, shortened: as §1
[13] = Retention time of the compound by RP-HPLC analysis/mass spectrometry; format: physicochemical
Cathepsin B [14] = target: T1, Cathepsin B; assay: Prodrug release in FR-overexpressing human SKHEP1 cells assessed as cathepsin B-mediated 7-ethyl-10-hydroxycamptothecin accumulation in nucleus at 5 uM preincubated with folic acid for 1 hr followed by compound treatment for 24 hrs by Hoechst 33342 staining based confocal microscopy; format: ADME, cell-based; settings: sk-hep1, 24 h
Procedure, shortened: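 SK-Hep-1 cells were pre-exposed to 3 mM free folic acid for 1 h to block the folate receptor, then given 5 μM conjugate for 24 h. Hoechst 33342 (1 μg/mL) was used as the nuclear stain, with confocal microscopy read-out.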

| SMILES | IC50 (SK-HEP1) | IC50 (HeLa) | IC50 (SiHa) | IC50 (16HBE14o-) | IC50 (A549 [1]) | Drug metabolism (Cathepsin B [2]) | Drug metabolism (Cathepsin B [3]) | Retention_time (Cathepsin B [4]) | Retention_time (Cathepsin B [5]) | Retention_time (Cathepsin B [6]) | Drug uptake [7] | Drug uptake [8] | Drug metabolism (Cathepsin B [9]) | Drug metabolism (Cathepsin B [10]) | inhibition at 20 µM (A549 [11]) | cytotoxicity at 72 h, 20 µM [12] | Retention_time [13] | Drug metabolism (Cathepsin B [14]) |
| --- | --- | --- | --- | --- | --- | --- | --- | --- | --- | --- | --- | --- | --- | --- | --- | --- | --- | --- |
| CCc1c2c(nc3ccc(O)cc13)-c1cc3c(c(=O)n1C2)COC(=O)[C@]3(O)CC [7-ETHYL-10-HYDROXYCAMPTOTHECIN] | 0.3 to 1 µM | 0.3 to 1 µM | 0.3 to 1 µM | 0.3 to 1 µM | 0.3 to 1 µM | – | – | – | – | – | – | – | – | – | – | – | – | – |
| CCc1c2c(nc3ccc(OCc4ccc(NC(=O)CNC(=O)[C@H](CC(C)C)NC(=O)[C@H](Cc5ccccc5)NC(=O)CNC(=O)COCCOCCOCCOCc5cn(CCOCCOCCOCCNC(=O)CC[C@H](NC(=O)c6ccc(NCc7cnc8nc(N)[nH]c(=O)c8n7)cc6)C(=O)O)nn5)cc4)cc13)-c1cc3c(c(=O)n1C2)COC(=O)[C@]3(O)CC | 2 to 3 µM | 2 to 3 µM | 2 to 3 µM | – | – | Metabolite_Notdetected | Metabolite_Detected | 23.6 min | 21.4 min | 34 min | Not Active | Not Active | Metabolite_Notdetected | Metabolite_Detected | 51% | 24% | 26.4 min | Metabolite_Notdetected |
